Experimental findings from ChEMBL document CHEMBL2146361, “Identification of novel α7 nicotinic receptor ligands by in silico screening against the crystal structure of a chimeric α7 receptor ligand binding domain” (Bioorg Med Chem, 2012) are described below.

In general, pKi refers to the negative decadic logarithm of the Ki, by convention in mol/L. Read a high pKi as a low Ki. As usually defined, the Ki is the dissociation constant of the complex between target and ligand, obtained from inhibition or displacement. A high value points to weaker binding. By pKd is commonly meant the Kd on a negative log10 scale, so that one unit is a factor of ten. A low value points to a large Kd.

Neuronal acetylcholine receptor subunit alpha-7, sequence (P36544 23-502 limits assumed): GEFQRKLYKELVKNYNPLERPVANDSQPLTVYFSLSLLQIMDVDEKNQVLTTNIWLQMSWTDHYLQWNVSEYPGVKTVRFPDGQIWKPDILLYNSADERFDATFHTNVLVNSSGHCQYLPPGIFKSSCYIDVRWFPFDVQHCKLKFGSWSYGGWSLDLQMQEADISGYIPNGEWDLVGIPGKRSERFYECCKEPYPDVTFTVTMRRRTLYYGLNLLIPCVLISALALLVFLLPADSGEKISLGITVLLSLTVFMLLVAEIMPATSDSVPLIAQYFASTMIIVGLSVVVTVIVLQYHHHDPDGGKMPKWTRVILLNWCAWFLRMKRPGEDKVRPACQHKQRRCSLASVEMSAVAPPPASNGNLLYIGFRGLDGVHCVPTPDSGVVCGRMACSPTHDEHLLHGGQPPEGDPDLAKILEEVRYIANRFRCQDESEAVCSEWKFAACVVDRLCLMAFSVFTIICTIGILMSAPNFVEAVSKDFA

This test concerns the target Neuronal acetylcholine receptor subunit alpha-7 (Homo sapiens, UniProt P36544). In words: Displacement of [3H]epibatidine from chimeric human alpha7-5-HT3A receptor expressed in HEK293 cells after 2 hrs by scintillation counter analysis. It counts as cell-based. The essentials: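 HEK293 cells grown in DMEM:F12 with 10% fetal calf serum at 37 °C, 7% CO₂, transiently transfected (PEI) and harvested after 2–3 days. 50 μg membranes incubated in 10 mM HEPES pH 7.4 with 3 nM [³H]epibatidine, ≥2 h at 4 °C, 10-point competition; non-specific binding with 3 mM (−)-nicotine.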
(Loss of bound radioactivity is the signal in a displacement assay; it reports binding, not function.)
`CC1CCN(CC(O)COc2ccc(-c3ccccc3)cc2)CC1` (configuration not stated): the pKi amounted to 5.7.
Compound `c1ccc(C2CN3CCC2CC3)cc1` (configuration not stated) showed a Ki of 200 nM and a pKi of 6.7.
`CN1CCc2[nH]c3ccccc3c2C1` gave a pKi of 5.2.
Still for that read-out and setting: to `COc1cc2c(cc1OC)C1CC(c3ccccc3)CCN1CC2` (configuration not stated) belongs 5.8.
On to `CC1CCN2CCc3c([nH]c4ccccc34)C2C1` (configuration not stated), for which the Ki turned out to be 400 nM and the pKi is recorded as 6.4.
`CC1CC2(CCCCCC2)NCc2ccccc21` (configuration not stated) had a pKi of 5.1.
Same read-out and setting: to `CC1/C(=N/O)CC(c2ccccc2)N(C)C1c1ccccc1` (configuration not stated) belongs 5.3; to `CC1C(c2ccccc2)NC(c2ccccc2)C(C)C1(C)O` (configuration not stated), 5.4.
Still for that read-out and setting: to `N#CCOCC(O)C[n+]1ccccc1` (configuration not stated) belongs 5.6.
The compound `Clc1ccc(C2CC3CCC2N3)cn1` (configuration not stated) [EPIBATIDINE] came in with a pKd of 8.2.
